Assay results reported in ChEMBL document CHEMBL4689842, “EUbOPEN Chemogenomics Library wave 1” (2021).

System: HEK-293T
Test: Multiplex assay against HEK293T;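 as to Population Tubulin-Different-Phenotype (%): share of the cells with healthy nuclei that show this phenotype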
Type: toxicity, cell-based
Conditions: human
How it was run: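 On a CQ1 microscope at 37°C and 5% CO2, live cells were imaged after compound addition. They had been stained at seeding with Hoechst33342, BioTracker Green Microtubule Cytoskeleton Dye, MitoTracker Red and Annexin V Alexa Fluor 680. CellPathfinder machine-learning gating assigned cells to Hoechst high-intensity objects or normal cells, normal cells to healthy, pyknosed or fragmented nuclei, and pyknosed cells to mitotic or apoptotic. Tubulin, mitochondrial-mass and membrane-permeability phenotypes are per cents of healthy-nucleus cells.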

[1] = 12 h, 1 µM, compound concentration 1 uM, replicate 1
[2] = 12 h, 1 µM, compound concentration 1 uM, replicate 2
[3] = 12 h, 10 µM, compound concentration 10 uM, replicate 1
[4] = 12 h, 10 µM, compound concentration 10 uM, replicate 2
[5] = 24 h, 1 µM, compound concentration 1 uM, replicate 1
[6] = 24 h, 1 µM, compound concentration 1 uM, replicate 2
[7] = 24 h, 10 µM, compound concentration 10 uM, replicate 1
[8] = 24 h, 10 µM, compound concentration 10 uM, replicate 2
[9] = 48 h, 1 µM, compound concentration 1 uM, replicate 1
[10] = 48 h, 1 µM, compound concentration 1 uM, replicate 2
[11] = 48 h, 10 µM, compound concentration 10 uM, replicate 1
[12] = 48 h, 10 µM, compound concentration 10 uM, replicate 2

## O=C(Nc1ccc(-c2ccnc(Nc3ccc(N4CCOCC4)cc3)n2)cc1)[C@@H]1CCCN1
[1]
  Population Apoptotic (%): 46%
  Population Fragmented Nuclei (%): 9%
  Population Healthy Nuclei (%): 34%
  Population Hoechst High Intensity Objects (%): 11%
  Population Membrane Permeable-Phenotype (%): 2%
  Population Mitochondria Different-Phenotype (%): 77%
  Population Mitotic Cells (%): 53%
  Population Normal (%): 88%
  Population Pyknosed Nuclei (%): 56%
  Population Tubulin-Different-Phenotype (%): 50%
  Total Cell Count: 289
[2]
  Population Apoptotic (%): 13%
  Population Fragmented Nuclei (%): 2%
  Population Healthy Nuclei (%): 45%
  Population Hoechst High Intensity Objects (%): 4%
  Population Membrane Permeable-Phenotype (%): 12%
  Population Mitochondria Different-Phenotype (%): 19%
  Population Mitotic Cells (%): 86%
  Population Normal (%): 95%
  Population Pyknosed Nuclei (%): 51%
  Population Tubulin-Different-Phenotype (%): 30%
  Total Cell Count: 246
[3]
  Population Apoptotic (%): 54%
  Population Fragmented Nuclei (%): 16%
  Population Healthy Nuclei (%): 17%
  Population Hoechst High Intensity Objects (%): 18%
  Population Membrane Permeable-Phenotype (%): 0%
  Population Mitochondria Different-Phenotype (%): 96%
  Population Mitotic Cells (%): 45%
  Population Normal (%): 81%
  Population Pyknosed Nuclei (%): 65%
  Population Tubulin-Different-Phenotype (%): 100%
  Total Cell Count: 232
[4]
  Population Apoptotic (%): 27%
  Population Fragmented Nuclei (%): 12%
  Population Healthy Nuclei (%): 15%
  Population Hoechst High Intensity Objects (%): 4%
  Population Membrane Permeable-Phenotype (%): 12%
  Population Mitochondria Different-Phenotype (%): 62%
  Population Mitotic Cells (%): 72%
  Population Normal (%): 95%
  Population Pyknosed Nuclei (%): 72%
  Population Tubulin-Different-Phenotype (%): 91%
  Total Cell Count: 163
[5]
  Population Apoptotic (%): 51%
  Population Fragmented Nuclei (%): 10%
  Population Healthy Nuclei (%): 52%
  Population Hoechst High Intensity Objects (%): 12%
  Population Membrane Permeable-Phenotype (%): 1%
  Population Mitochondria Different-Phenotype (%): 75%
  Population Mitotic Cells (%): 48%
  Population Normal (%): 87%
  Population Pyknosed Nuclei (%): 36%
  Population Tubulin-Different-Phenotype (%): 51%
  Total Cell Count: 337
[6]
  Population Apoptotic (%): 17%
  Population Fragmented Nuclei (%): 3%
  Population Healthy Nuclei (%): 63%
  Population Hoechst High Intensity Objects (%): 3%
  Population Membrane Permeable-Phenotype (%): 6%
  Population Mitochondria Different-Phenotype (%): 21%
  Population Mitotic Cells (%): 82%
  Population Normal (%): 96%
  Population Pyknosed Nuclei (%): 32%
  Population Tubulin-Different-Phenotype (%): 46%
  Total Cell Count: 303
[7]
  Population Apoptotic (%): 57%
  Population Fragmented Nuclei (%): 18%
  Population Healthy Nuclei (%): 24%
  Population Hoechst High Intensity Objects (%): 12%
  Population Membrane Permeable-Phenotype (%): 1%
  Population Mitochondria Different-Phenotype (%): 98%
  Population Mitotic Cells (%): 42%
  Population Normal (%): 87%
  Population Pyknosed Nuclei (%): 56%
  Population Tubulin-Different-Phenotype (%): 98%
  Total Cell Count: 242
[8]
  Population Apoptotic (%): 32%
  Population Fragmented Nuclei (%): 7%
  Population Healthy Nuclei (%): 38%
  Population Hoechst High Intensity Objects (%): 4%
  Population Membrane Permeable-Phenotype (%): 7%
  Population Mitochondria Different-Phenotype (%): 56%
  Population Mitotic Cells (%): 67%
  Population Normal (%): 95%
  Population Pyknosed Nuclei (%): 53%
  Population Tubulin-Different-Phenotype (%): 88%
  Total Cell Count: 186
[9]
  Population Apoptotic (%): 48%
  Population Fragmented Nuclei (%): 10%
  Population Healthy Nuclei (%): 71%
  Population Hoechst High Intensity Objects (%): 7%
  Population Membrane Permeable-Phenotype (%): 3%
  Population Mitochondria Different-Phenotype (%): 31%
  Population Mitotic Cells (%): 51%
  Population Normal (%): 92%
  Population Pyknosed Nuclei (%): 17%
  Population Tubulin-Different-Phenotype (%): 33%
  Total Cell Count: 482
[10]
  Population Apoptotic (%): 10%
  Population Fragmented Nuclei (%): 4%
  Population Healthy Nuclei (%): 84%
  Population Hoechst High Intensity Objects (%): 3%
  Population Membrane Permeable-Phenotype (%): 4%
  Population Mitochondria Different-Phenotype (%): 6%
  Population Mitotic Cells (%): 90%
  Population Normal (%): 96%
  Population Pyknosed Nuclei (%): 10%
  Population Tubulin-Different-Phenotype (%): 25%
  Total Cell Count: 495
[11]
  Population Apoptotic (%): 49%
  Population Fragmented Nuclei (%): 22%
  Population Healthy Nuclei (%): 48%
  Population Hoechst High Intensity Objects (%): 8%
  Population Membrane Permeable-Phenotype (%): 4%
  Population Mitochondria Different-Phenotype (%): 84%
  Population Mitotic Cells (%): 50%
  Population Normal (%): 91%
  Population Pyknosed Nuclei (%): 29%
  Population Tubulin-Different-Phenotype (%): 95%
  Total Cell Count: 271
[12]
  Population Apoptotic (%): 36%
  Population Fragmented Nuclei (%): 10%
  Population Healthy Nuclei (%): 60%
  Population Hoechst High Intensity Objects (%): 5%
  Population Membrane Permeable-Phenotype (%): 10%
  Population Mitochondria Different-Phenotype (%): 38%
  Population Mitotic Cells (%): 63%
  Population Normal (%): 94%
  Population Tubulin-Different-Phenotype (%): 81%
  Total Cell Count: 246

## CCn1cc(-c2ccnc3[nH]c(-c4cccc(CN(C)C)c4)cc23)c(-c2ccc(NC(=O)N(C)C)cc2)n1 [GSK-1070916]
[1]
  Population Apoptotic (%): 17%
  Population Fragmented Nuclei (%): 16%
  Population Healthy Nuclei (%): 64%
  Population Hoechst High Intensity Objects (%): 11%
  Population Membrane Permeable-Phenotype (%): 16%
  Population Mitochondria Different-Phenotype (%): 9%
  Population Mitotic Cells (%): 82%
  Population Normal (%): 88%
  Population Pyknosed Nuclei (%): 18%
  Population Tubulin-Different-Phenotype (%): 18%
  Total Cell Count: 676
[2]
  Population Apoptotic (%): 8%
  Population Fragmented Nuclei (%): 6%
  Population Healthy Nuclei (%): 84%
  Population Hoechst High Intensity Objects (%): 2%
  Population Membrane Permeable-Phenotype (%): 9%
  Population Mitochondria Different-Phenotype (%): 13%
  Population Mitotic Cells (%): 91%
  Population Normal (%): 97%
  Population Pyknosed Nuclei (%): 8%
  Population Tubulin-Different-Phenotype (%): 36%
  Total Cell Count: 1405
[3]
  Population Apoptotic (%): 28%
  Population Fragmented Nuclei (%): 14%
  Population Healthy Nuclei (%): 49%
  Population Hoechst High Intensity Objects (%): 24%
  Population Membrane Permeable-Phenotype (%): 16%
  Population Mitochondria Different-Phenotype (%): 32%
  Population Mitotic Cells (%): 71%
  Population Normal (%): 75%
  Population Pyknosed Nuclei (%): 35%
  Population Tubulin-Different-Phenotype (%): 91%
  Total Cell Count: 688
[4]
  Population Apoptotic (%): 8%
  Population Fragmented Nuclei (%): 1%
  Population Healthy Nuclei (%): 81%
  Population Hoechst High Intensity Objects (%): 10%
  Population Membrane Permeable-Phenotype (%): 14%
  Population Mitochondria Different-Phenotype (%): 37%
  Population Mitotic Cells (%): 91%
  Population Normal (%): 89%
  Population Pyknosed Nuclei (%): 17%
  Population Tubulin-Different-Phenotype (%): 99%
  Total Cell Count: 1174
[5]
  Population Apoptotic (%): 15%
  Population Fragmented Nuclei (%): 13%
  Population Healthy Nuclei (%): 73%
  Population Hoechst High Intensity Objects (%): 8%
  Population Membrane Permeable-Phenotype (%): 18%
  Population Mitochondria Different-Phenotype (%): 6%
  Population Mitotic Cells (%): 84%
  Population Normal (%): 91%
  Population Pyknosed Nuclei (%): 12%
  Population Tubulin-Different-Phenotype (%): 37%
  Total Cell Count: 672
[6]
  Population Apoptotic (%): 3%
  Population Fragmented Nuclei (%): 9%
  Population Healthy Nuclei (%): 85%
  Population Hoechst High Intensity Objects (%): 5%
  Population Membrane Permeable-Phenotype (%): 12%
  Population Mitochondria Different-Phenotype (%): 3%
  Population Mitotic Cells (%): 96%
  Population Normal (%): 94%
  Population Pyknosed Nuclei (%): 5%
  Population Tubulin-Different-Phenotype (%): 43%
  Total Cell Count: 1602
[7]
  Population Apoptotic (%): 31%
  Population Fragmented Nuclei (%): 17%
  Population Healthy Nuclei (%): 57%
  Population Hoechst High Intensity Objects (%): 33%
  Population Membrane Permeable-Phenotype (%): 9%
  Population Mitochondria Different-Phenotype (%): 42%
  Population Mitotic Cells (%): 68%
  Population Normal (%): 66%
  Population Pyknosed Nuclei (%): 24%
  Population Tubulin-Different-Phenotype (%): 89%
  Total Cell Count: 562
[8]
  Population Apoptotic (%): 10%
  Population Fragmented Nuclei (%): 3%
  Population Healthy Nuclei (%): 84%
  Population Hoechst High Intensity Objects (%): 17%
  Population Membrane Permeable-Phenotype (%): 18%
  Population Mitochondria Different-Phenotype (%): 39%
  Population Mitotic Cells (%): 89%
  Population Normal (%): 82%
  Population Pyknosed Nuclei (%): 11%
  Population Tubulin-Different-Phenotype (%): 98%
  Total Cell Count: 1112
